Bioassay records (PubChem)
MT1-MMP act inh: blockers of MT1-MMP proenzyme processing, primary screen, HT1080 RFP-PRO-GFP cells, GFP/RFP fluorescence; Matrix metalloproteinase-14 (Homo sapiens), P50281; GFP/RFP ratio fluorescence, overnight; percent of plate control window, DMSO zero; GFP/RFP ratio change, % at 20 µM; 0.061% of 360,000 active; AID 651647, 2012;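 active = GFP/RFP ratio change of at least 30% with cell ATP level not reduced by more than half and red fluorescence within 50% of control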
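Assay system: HT1080 RFP-PRO-GFP cells | Dosing: 20 µM single dose, 1% DMSO | Incubation: Cells overnight before dosing, compound overnight, 37 °C, 5% CO2 | Evaluation: GFP/RFP fluorescence ratio | Control set: DMSO-only wells and HT1080 RFP-L50D-GFP cell wells as references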
UCH37 inh: inhibitors of human UCH37 deubiquitinase, primary screen, biochemical, Ub-AMC cleavage, fluorescence. Ubiquitin carboxyl-terminal hydrolase isozyme L5 (Homo sapiens), Q9Y5K5. purified proteasome/UCH37. inhibition, % (concentration not given with the values). 0.33% of 330,000 active. AID 588478, 2011;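 active = mean inhibition over replicate wells above about 20%, limit read from the data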;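 also: 0% = compound-free wells with enzyme and 100% = wells lacking proteasome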
Target sequence (Q9Y5K5 whole entry, looked up): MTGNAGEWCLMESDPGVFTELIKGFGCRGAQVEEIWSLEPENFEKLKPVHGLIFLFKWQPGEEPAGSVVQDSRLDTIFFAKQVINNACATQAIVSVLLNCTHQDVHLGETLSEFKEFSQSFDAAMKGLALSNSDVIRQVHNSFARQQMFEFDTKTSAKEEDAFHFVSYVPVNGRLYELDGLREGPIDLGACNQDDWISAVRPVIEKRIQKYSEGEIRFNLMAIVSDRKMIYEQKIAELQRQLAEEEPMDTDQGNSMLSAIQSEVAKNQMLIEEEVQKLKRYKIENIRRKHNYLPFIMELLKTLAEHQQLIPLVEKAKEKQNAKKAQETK
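Material: human UCH37 enzyme supplied as purified proteasome complex. Measure: % inhibition of Ub-AMC cleavage fluorescence. Medium: pH 7.4 Tris-HCl (50 mM) with ovalbumin, ATP-MgCl2, DTT. Times: 30 min preincubation with enzyme, 25 min cleavage at room temperature. Detection: AMC fluorescence intensity at 355/460 nm.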
Fh CTSL1 inh: Fasciola hepatica cathepsin L1 inhibitors, primary screen, counter-screen for PFM18AAP inhibitor project, biochemical, QFRET, fluorogenic peptide substrate | recombinant F. hepatica cathepsin L1, Z-Leu-Arg-MCA fluorescence | inhibition, % at 5.96 µM | 0.49% of 300,000 active | AID 1906, 2009;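 active = inhibition above the mean of all tested compounds plus 3 SD, set per screening campaign, cut at about 17% in these data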;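 also: 0% = plate median of test compound wells and 100% = 1 µM Z-Phe-Ala-diazomethylketone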
NRP1-CendR mod: modulators of CendR peptide binding to NRP-1, primary screen, biochemical, fluorescence polarization, uHTS. AID 602438, 2012. inhibition, % at 25 µM. FAM-RPARPAR peptide binding to NRP-1. 0.85% of 360,000 active;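 active = inhibition or corrected inhibition above about 18%, plus a signal ratio from 0.5 to 1.5, limit read from the data, passing the limit was not always enough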
DAGLB inh: DAGLB lipase inhibitors, primary screen, biochemical, fluorescence, HTS | HEK293T DAGLB membrane lysate, EnzChek fluorogenic substrate | inhibition, % at 5.17 µM | 0.059% of 340,000 active | Diacylglycerol lipase-beta (Homo sapiens), Q8NCG7; in the data active = inhibition above about 34%;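 also: 0% = enzyme with vehicle and 100% = wells lacking enzyme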
Numbers without * were called inactive; nt = no result given. An excerpt weighted towards active compounds, which were near 1.5% of everything screened.

SMILES	MT1-MMP act inh	UCH37 inh	Fh CTSL1 inh	NRP1-CendR mod	DAGLB inh
Cc1ccc(SCc2c(C(=O)NN=CC3CC=CCC3)nnn2-c2nonc2N)cc1 (stereo not drawn)	nt	5	nt	nt	nt
Cc1nn(-c2ccccc2)c(N2CCCC2)c1/C=N/O	-6	nt	1	-1	1
C#Cc1ccc([C@@H]2C=C(C(=O)N3CCOCC3)O[C@H](OCC)[C@H]2CCCO)cc1	3	27*	-1	-6	4
O=C(NN=Cc1ccccc1O)c1ccc2c(c1)OCO2	nt	-23	nt	nt	nt
CC(C)Oc1ccc(C(=O)NN=Cc2ccc(-c3ccc(S(=O)(=O)Nc4ncccn4)cc3)o2)cc1	nt	-47	nt	nt	nt
CC1CCc2[nH]c3ccc(C(=O)N(C)CC(=O)Nc4ccc(F)cc4)cc3c2C1 (stereo not drawn)	0	3	3	5	-3
COc1cc(C=NNc2nc3ccccc3s2)cc([N+](=O)[O-])c1O	nt	22*	nt	nt	nt
N#CC1=C(N)OC2=C(C(=O)CC(c3ccco3)C2)C1c1ccc(OCc2c(F)cccc2Cl)cc1 (stereo not drawn)	-7	32*	0	-38	6
CCOC(=O)c1sc(-c2ccc(OC)cc2)cc1N	-2	-1	10	26*	3
CC1CN(S(=O)(=O)c2cc(C(=O)NCCC3=CCCCC3)ccc2Cl)CC(C)O1 (stereo not drawn)	5	5	4	-5	-5
CN(Cc1nc(-c2ccccn2)no1)S(=O)(=O)c1ccc(Br)cc1	-2	0	-3	28*	0
O=C(NC1(C(F)(F)F)NC(=O)N(Cc2cccnc2)C1=O)c1ccccc1 (stereo not drawn)	0	5	5	-8	3
CC1(C)CC(=O)/C(=C(\O)Cc2ccccc2)C(=NCCc2ccccc2)C1	nt	2	nt	nt	nt
CCNC(=S)NNC(=O)c1cc(-c2cccc(OCC)c2)nc2ccccc12	6	2	-3	-5	1
O=C(c1ccccc1)N1CCN(C(=O)c2cc3ccccc3o2)CC1	3	27*	3	12	0
O=C(CSc1ccc(-c2ccc(F)cc2)nn1)NC1CCCCC1	-1	2	2	19*	-1
Cc1nc2ccc(C(=O)OCc3ccccc3Br)cc2nc1C	1	2	19*	9	0
COc1cc2c(cc1OC)C(c1ccc(Br)cc1)N(C(=O)c1ccccc1C(=O)O)CC2 (stereo not drawn)	-4	6	-2	10	2
O=C(NN=Cc1ccccc1OC(F)F)c1cc(-c2ccncc2)nc2ccccc12	nt	0	nt	nt	nt
COc1ccc(NC2CCCN(C(=O)CSc3ccncc3)C2)cc1 (stereo not drawn)	2	1	-3	23*	0
Cc1nn(-c2ccccc2)c(N2CCCC2)c1/C=N/NC(=S)Nc1ccc(F)cc1	-4	nt	2	0	0
O=C(NNC(=O)c1ccccc1Cl)c1cccnc1	2	0	-3	23*	1
Cc1c(C#N)c(NC(=O)CCl)n(Cc2cccs2)c1C	-6	7	51*	-14	2
N#CCC(=O)NN=Cc1cn(Cc2ccc(Cl)c(Cl)c2)c2ccccc12	nt	0	nt	nt	nt
COc1ccc(C(C)=O)cc1CSc1nnnn1-c1ccc(O)cc1	-1	3	1	4	0
SMILES	MT1-MMP act inh	UCH37 inh	Fh CTSL1 inh	NRP1-CendR mod	DAGLB inh
C=CCN1C=C2C(=O)C(C)(OC(=O)CCC(=O)OC)C(=O)C=C2C=C1C1CC1 (stereo not drawn)	2	5	-2	38*	1
NC(=NO)C(c1ccccc1)c1ccccc1	nt	0	nt	nt	nt
O=C(NN=Cc1cccc(O)c1)c1ccccc1O	nt	4	nt	nt	nt
CNC(=O)Nc1ccccc1C(=O)NCc1ccccc1	1	4	-2	27*	-2
COc1ccc(NC(=O)C2Cc3ccccc3OC2=NO)cc1 (stereo not drawn)	nt	-2	nt	nt	nt
CN(C)C=Nc1nc(-c2ccc3c(c2)OCO3)cs1	nt	26*	nt	nt	nt
COC(CN(C(=O)CCl)C(C(=O)NC1CCCC(C)C1C)c1ccc(C)cc1)OC (stereo not drawn)	-2	22*	61*	1	-3
Cc1cc(SCC(=O)N2CCN(C(=O)c3ccco3)CC2)c(C)cc1Br	5	3	nt	22*	-2
CC(=O)Nc1ccc(NC(=O)CC2SC(=O)N(CC(=O)c3ccccc3)C2=O)cc1 (stereo not drawn)	0	3	96*	-3	3
Cc1cccc(-c2noc(CSc3ccccc3)n2)c1	1	2	-4	31*	-30
O=C1NNC(c2ccccc2)=N/C1=C\c1ccccc1	4	23*	-4	4	1
CC(C)CN1CCC(=O)N([C@H](CSc2ccc(Br)cc2)Cc2ccccc2)CC1	-7	2	1	24*	-19
O=C(O)C1CC(=O)N(c2ccc(Br)cc2)C1 (stereo not drawn)	-1	3	3	4	2
Cc1cccc(NC(=O)Nc2cnccn2)c1C	-1	1	-1	20*	0
C/C(=N\NC(N)=S)C1(C)CC2(CC(C)(C)OC2=O)C(=O)O1 (stereo not drawn)	1	nt	19*	-7	nt
Cn1cccc1C=Nn1cnnc1	nt	3	nt	nt	nt
COC(=O)CCCC1=CC2=CC(=O)C(C)(OC(=O)c3cccs3)C(=O)C2=CN1CCCCO (stereo not drawn)	5	7	3	40*	-1
